ChEMBL document CHEMBL5584325, “Discovery of novel coumarin triazolyl and phenoxyphenyl triazolyl derivatives targeting amyloid beta aggregation-mediated oxidative stress and neuroinflammation for enhanced neuroprotection” (RSC Med Chem, 2024)
Active and inactive are the calls of the source. No cut-off for these calls is given here.

How the values were obtained:
[1] = Octanol/water partition coefficient, log P of the compound incubated for 2 hrs under shaking condition by HPLC analysis; assay type: physicochemical
Summary of the method: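 Shake-flask log P: 10 mM stock (DMSO, or octanol for highly lipophilic compounds) partitioned between mutually saturated octanol and water at three phase ratios. Shaken 2 h at 25 ± 1 °C, phases separated, each phase quantified by C18 HPLC-UV. Mobile phase 0.1% formic acid:methanol 40:60; log P averaged over the three ratios.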

[2] = target: T1, Amyloid-beta precursor protein (Homo sapiens, UniProt P05067); assay: Inhibition of amyloid beta (1 to 42) (unknown origin) aggregation incubated for 48 hrs by ThioflavinT staining based fluorescence assay
BV-2 [3] = assay: Cytotoxicity against mouse BV-2 cells assessed as reduction in cell viability at 10 to 200 uM measured after 24 hrs by MTT assay; assay type: toxicity, cell-based; details: bv-2, 24 h, dose 10-200 µM
Summary of the method: (§1)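 BV-2 microglia grown in DMEM with 10% FBS, HEPES and Glutamax at 37 °C, 5% CO2, seeded overnight at 1 × 10^4 cells/well. Compound alone at 0–200 μM (range extended lower where needed) for 24 h. MTT 2 h at 37 °C, formazan dissolved in DMSO, A570 read. Used to pick non-toxic concentrations.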

[4] = target: T1, Amyloid-beta precursor protein; assay: Inhibition of amyloid beta (1 to 42) (unknown origin) aggregation at 100 uM incubated for 48 hrs by ThioflavinT staining based fluorescence assay relative to control
Summary of the method: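 Compound in DMSO (1 μl of a 1 mM solution) mixed with 9 μl of 25 μM Aβ1–42 in Tris pH 7.4. Incubated 48 h at 37 °C without agitation, then 200 μl of 5 μM ThT added. Fluorescence read at ex 446/em 500 nm; % inhibition vs DMSO control, solvent blank subtracted.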

BV-2 [5] = assay: Neuroprotective activity in amyloid beta (1 to 42)-induced cytotoxicity in mouse BV-2 cells assessed as cell viability at 20 uM measured after 24 hrs by MTT assay (reference value: 54.96 +/- 1.12%); assay type: functional; details: read-out: Activity
BV-2 [6] = assay: Cytotoxicity against mouse BV-2 cells assessed as reduction in cell viability at 20 uM measured after 24 hrs by MTT assay; assay type: toxicity, cell-based; details: bv-2, 24 h; summary of the method: as §1
BV-2 [7] = assay: Neuroprotective activity in amyloid beta (1 to 42)-induced morphological changes in mouse BV-2 cells at 20 uM; assay type: functional, cell-based
BV-2 [8] = assay: Neuroprotective activity in amyloid beta (1 to 42)-induced cytotoxicity in mouse BV-2 cells assessed as cell viability at 150 uM measured after 24 hrs by MTT assay (reference value: 54.96 +/- 1.12%); assay type: functional; details: read-out: Activity
BV-2 [9] = assay: Cytotoxicity against mouse BV-2 cells assessed as reduction in cell viability at 150 uM measured after 24 hrs by MTT assay; assay type: toxicity, cell-based; details: bv-2, 24 h; summary of the method: as §1
BV-2 [10] = assay: Neuroprotective activity in amyloid beta (1 to 42)-induced oxidative stress in mouse BV-2 cells assessed as intracellular ROS level at 40 uM measured after 24 hrs by DCFH-DA staining based fluorescence assay (reference value: 150.91 +/- 0.49%); assay type: functional
BV-2 [11] = assay: Neuroprotective activity in amyloid beta (1 to 42)-induced cytotoxicity in mouse BV-2 cells assessed as cell viability at 40 uM measured after 24 hrs by MTT assay (reference value: 54.96 +/- 1.12%); assay type: functional; details: read-out: Activity
BV-2 [12] = assay: Neuroprotective activity in amyloid beta (1 to 42)-induced inflammation in mouse BV-2 cells assessed as IL-1beta mRNA expression at 40 uM measured after 24 hrs by SYBR green staining based qRT-PCR analysis (reference value: 1.53 +/- 0.13%); assay type: functional
SH-SY5Y [13] = assay: Neuroprotective activity against human SH-SY5Y cells co-cultured with 40 uM compound pretreated BV-2 cells exposed to amyloid beta (1 to 42) assessed as cell viability measured after 24 hrs by MTT assay (reference value: 80.62 +/- 0.86%); assay type: functional; details: read-out: Activity
[14] = Induction of ROS generation in mouse BV-2 cells at 40 uM measured after 24 hrs by DCFH-DA staining based fluorescence assay; assay type: toxicity, cell-based; details: bv-2, 24 h
Summary of the method: (§2)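 BV-2 cells seeded overnight at 1 × 10^4/well, compound alone (no Aβ). Cells loaded with 20 μM (final) DCFH-DA for 30 min at 37 °C, washed, then given conditioned medium for 24 h. Fluorescence read at ex […] nm. Expressed as % of control; n = 3 in triplicate, one-way ANOVA with LSD.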

BV-2 [15] = assay: Neuroprotective activity in amyloid beta (1 to 42)-induced inflammation in mouse BV-2 cells assessed as […] in IL-6 mRNA expression at 40 uM measured after 24 hrs by SYBR green staining based qRT-PCR analysis relative to control; assay type: functional
BV-2 [16] = assay: Cytotoxicity against mouse BV-2 cells assessed as reduction in cell viability at 40 uM measured after 24 hrs by MTT assay; assay type: toxicity, cell-based; details: bv-2, 24 h; summary of the method: as §1
[17] = target: T1, Amyloid-beta precursor protein; assay: Inhibition of amyloid beta (1 to 42) aggregation in mouse BV-2 cells exposed to amyloid-beta (1 to 42) (unknown origin) at 40 uM measured after 24 to 48 hrs by thioflavin T staining based fluorescence assay; assay type: cell-based; details: time 24-48 hrs
BV-2 [18] = assay: Neuroprotective activity in amyloid beta (1 to 42)-induced inflammation in mouse BV-2 cells assessed as TNFalpha mRNA expression at 40 uM measured after 24 hrs by SYBR green staining based qRT-PCR analysis (reference value: 1.73 +/- 0.22%); assay type: functional
SH-SY5Y [19] = assay: Neuroprotective activity against human SH-SY5Y cells co-cultured with 2.5 uM compound pretreated BV-2 cells exposed to amyloid beta (1 to 42) assessed as cell viability measured after 24 hrs by MTT assay (reference value: 80.62 +/- 0.86%); assay type: functional; details: read-out: Activity
BV-2 [20] = assay: Neuroprotective activity in amyloid beta (1 to 42)-induced inflammation in mouse BV-2 cells assessed as TNFalpha mRNA expression at 2.5 uM measured after 24 hrs by SYBR green staining based qRT-PCR analysis (reference value: 1.73 +/- 0.22%); assay type: functional
[21] = target: T1, Amyloid-beta precursor protein; assay: Inhibition of amyloid beta (1 to 42) (unknown origin) aggregation assessed as reduction in amyloid beta fibril formation at 2.5 uM measured after 48 hrs by transmission electron microscopy
BV-2 [22] = assay: Neuroprotective activity in amyloid beta (1 to 42)-induced oxidative stress in mouse BV-2 cells assessed as intracellular ROS level at 2.5 uM measured after 24 hrs by DCFH-DA staining based fluorescence assay (reference value: 150.91 +/- 0.49%); assay type: functional
BV-2 [23] = assay: Neuroprotective activity in amyloid beta (1 to 42)-induced cytotoxicity in mouse BV-2 cells assessed as cell viability at 2.5 uM measured after 24 hrs by MTT assay (reference value: 54.96 +/- 1.12%); assay type: functional; details: read-out: Activity
BV-2 [24] = assay: Neuroprotective activity in amyloid beta (1 to 42)-induced inflammation in mouse BV-2 cells assessed as change in IL-6 mRNA expression at 2.5 uM measured after 24 hrs by SYBR green staining based qRT-PCR analysis; assay type: functional, cell-based
[25] = target: T1, Amyloid-beta precursor protein; assay: Inhibition of amyloid beta (1 to 42) aggregation in mouse BV-2 cells exposed to amyloid-beta (1 to 42) (unknown origin) at 2.5 uM measured after 24 to 48 hrs by thioflavin T staining based fluorescence assay; assay type: cell-based; details: time 24-48 hrs
BV-2 [26] = assay: Cytotoxicity against mouse BV-2 cells assessed as reduction in cell viability at 2.5 uM measured after 24 hrs by MTT assay; assay type: toxicity, cell-based; details: bv-2, 24 h; summary of the method: as §1
[27] = Induction of ROS generation in mouse BV-2 cells at 2.5 uM measured after 24 hrs by DCFH-DA staining based fluorescence assay; assay type: toxicity, cell-based; details: bv-2, 24 h; summary of the method: as §2
[28] = target: T1, Amyloid-beta precursor protein; assay: Inhibition of amyloid beta (1 to 42) (unknown origin) aggregation assessed as appearance of collapsed amyloid beta fibrils at 2.5 uM measured after 48 hrs by transmission electron microscopy
BV-2 [29] = assay: Neuroprotective activity in amyloid beta (1 to 42)-induced inflammation in mouse BV-2 cells assessed as IL-1beta mRNA expression at 2.5 uM measured after 24 hrs by SYBR green staining based qRT-PCR analysis (reference value: 1.53 +/- 0.13%); assay type: functional
BV-2 [30] = assay: Neuroprotective activity in amyloid beta (1 to 42)-induced morphological changes in mouse BV-2 cells assessed as appearance of healthy cells at 2.5 uM; assay type: functional, cell-based

T1 sequence (P05067 whole entry): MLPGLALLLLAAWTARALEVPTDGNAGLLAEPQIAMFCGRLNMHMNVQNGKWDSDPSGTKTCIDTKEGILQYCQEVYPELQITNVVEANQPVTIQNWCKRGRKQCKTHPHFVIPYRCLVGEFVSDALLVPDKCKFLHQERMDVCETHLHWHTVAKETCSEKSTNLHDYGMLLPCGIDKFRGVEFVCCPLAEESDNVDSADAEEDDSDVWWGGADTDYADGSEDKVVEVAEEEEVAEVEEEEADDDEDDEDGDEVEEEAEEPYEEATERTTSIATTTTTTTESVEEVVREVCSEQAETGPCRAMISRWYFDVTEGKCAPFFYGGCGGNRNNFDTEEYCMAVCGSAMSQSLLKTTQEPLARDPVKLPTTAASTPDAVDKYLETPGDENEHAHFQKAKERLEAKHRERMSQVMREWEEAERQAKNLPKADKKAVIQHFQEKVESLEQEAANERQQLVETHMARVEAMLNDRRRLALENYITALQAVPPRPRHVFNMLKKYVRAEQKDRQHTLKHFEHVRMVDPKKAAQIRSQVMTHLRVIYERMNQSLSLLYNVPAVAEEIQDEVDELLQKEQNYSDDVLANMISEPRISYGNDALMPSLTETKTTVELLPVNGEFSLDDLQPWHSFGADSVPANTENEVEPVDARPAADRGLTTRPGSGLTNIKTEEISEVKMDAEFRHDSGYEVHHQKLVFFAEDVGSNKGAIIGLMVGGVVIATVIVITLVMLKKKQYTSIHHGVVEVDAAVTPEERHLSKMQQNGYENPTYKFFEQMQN

| logP at 2 h [1] | IC50 [2] [µM] | inhibition [4] [%] | SMILES | also measured |
| --- | --- | --- | --- | --- |
| 4.47 | 0.003 | > 50 | COc1cc(C(=O)OCc2cn(-c3ccc(Oc4ccccc4)cc3)nn2)ccc1O | Activity (BV-2 [3]): Toxic |
| – | – | > 50 | COc1cc(/C=C/C(=O)CC(=O)/C=C/c2ccc(O)c(OC)c2)ccc1O | – |
| 2.41 | 17.7 | > 50 | O=C(Cc1ccccc1[N+](=O)[O-])OCc1cn(-c2cc3ccccc3oc2=O)nn1 | – |
| 2.38 | – | < 50 | O=C(OCc1cn(-c2cc3ccccc3oc2=O)nn1)c1ccccc1 | – |
| 2.61 | – | < 50 | COc1cc(C(=O)OCc2cn(-c3cc4ccccc4oc3=O)nn2)ccc1O | – |
| 2.02 | – | < 50 | O=C(NCc1cn(-c2cc3ccccc3oc2=O)nn1)c1ccccc1O | – |
| 4.26 | 1.15 | > 50 | COc1cc(C(=O)NCc2cn(-c3ccc(Oc4ccccc4)cc3)nn2)ccc1O | viability at 20 µM (BV-2 [5]): 34.5%; Activity (BV-2 [6]): Non-Toxic; Activity (BV-2 [7]): Active |
| 5.19 | 4.73 | > 50 | O=C(OCc1cn(-c2ccc(Oc3ccccc3)cc2)nn1)c1ccccc1 | viability at 20 µM (BV-2 [5]): 54.1%; Activity (BV-2 [6]): Non-Toxic |
| – | – | < 50 | O=C(NCc1cn(-c2ccc(Oc3ccccc3)cc2)nn1)c1ccccc1O | logP ([1]; 2 h): Not Determined(Insoluble) |
| 5.18 | – | < 50 | O=C(OCc1cn(-c2ccc(Oc3ccccc3)cc2)nn1)c1ccccc1O | – |
| 1.95 | – | < 50 | COc1cc(C(=O)NCc2cn(-c3cc4ccccc4oc3=O)nn2)ccc1O | – |
| 4.21 | – | < 50 | O=C(NCc1cn(-c2ccc(Oc3ccccc3)cc2)nn1)c1ccccc1 | viability at 150 µM (BV-2 [8]): 31.6%; Activity (BV-2 [9]): Non-Toxic |
| 2.25 | – | < 50 | O=C(NCc1cn(-c2cc3ccccc3oc2=O)nn1)c1ccccc1 | – |
| 4.44 | 0.04 | > 50 | COc1cc(/C=C/C(=O)NCc2cn(-c3ccc(Oc4ccccc4)cc3)nn2)ccc1O | Activity (BV-2 [10]): 137.18%; viability at 40 µM (BV-2 [11]): 60.8%; Activity (BV-2 [12]): 0.05%; viability at 40 µM (SH-SY5Y [13]): 87.2%; Activity [14]: Non-Toxic; Activity (BV-2 [15]): 2.04%; Activity (BV-2 [16]): Non-Toxic; inhibition [17]: Active |
| 2.65 | – | < 50 | COc1cc(/C=C/C(=O)NCc2cn(-c3cc4ccccc4oc3=O)nn2)ccc1O | Activity (BV-2 [18]): 0.64%; Activity (BV-2 [10]): 76.83%; viability at 40 µM (BV-2 [11]): 75.4%; Activity (BV-2 [12]): 0.47%; viability at 40 µM (SH-SY5Y [13]): 88.3%; Activity [14]: Non-Toxic; Activity (BV-2 [15]): inactive; Activity (BV-2 [16]): Non-Toxic; inhibition [17]: Active |
| 3.76 | 69.2 | > 50 | O=C(Cc1ccccc1[N+](=O)[O-])NCc1cn(-c2ccc(Oc3ccccc3)cc2)nn1 | – |
| 1.9 | 11.6 | > 50 | O=C(Cc1ccccc1[N+](=O)[O-])NCc1cn(-c2cc3ccccc3oc2=O)nn1 | – |
| 4.29 | 36.7 | > 50 | O=C(Cc1ccccc1[N+](=O)[O-])OCc1cn(-c2ccc(Oc3ccccc3)cc2)nn1 | – |
| 2.65 | – | < 50 | O=C(OCc1cn(-c2cc3ccccc3oc2=O)nn1)c1ccccc1O | – |
| 2.64 | 0.008 | > 50 | COc1cc(/C=C/C(=O)OCc2cn(-c3cc4ccccc4oc3=O)nn2)ccc1O | viability at 2.5 µM (SH-SY5Y [19]): 91.5%; Activity (BV-2 [20]): 1.09%; inhibition [21]: Active; Activity (BV-2 [22]): 107.04%; viability at 2.5 µM (BV-2 [23]): 71.3%; Activity (BV-2 [24]): inactive; inhibition [25]: Active; Activity (BV-2 [26]): Non-Toxic; Activity [27]: Non-Toxic; inhibition [28]: Active; Activity (BV-2 [29]): 0.71%; Activity (BV-2 [30]): Active |
